Data reported in article PMC11596327 (Chemistry (Weinheim an der Bergstrasse, Germany), 2023).

Columns and labels:
[1] = target: T1, Caspase-7 wt (Homo sapiens, UniProt P55210); assay: Fluorometric steady-state kinetics assay; assay type: biochemical; details: C7 pre-saturated with DICA (DICA-C7)
T1 sequence (P55210 24-198 limits assumed): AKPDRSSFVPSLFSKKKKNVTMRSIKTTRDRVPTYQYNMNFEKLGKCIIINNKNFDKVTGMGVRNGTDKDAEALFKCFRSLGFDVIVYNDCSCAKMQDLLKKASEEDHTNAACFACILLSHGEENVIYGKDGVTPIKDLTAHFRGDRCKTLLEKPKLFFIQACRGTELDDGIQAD
T1 sequence (P55210 207-303 limits assumed): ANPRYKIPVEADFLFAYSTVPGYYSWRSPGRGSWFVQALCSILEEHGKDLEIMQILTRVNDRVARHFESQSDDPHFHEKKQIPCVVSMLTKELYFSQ
Outline: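 Fluorometric steady-state kinetic assays on wild-type C7 and wild-type C3. Both IC50 and Ki were derived. Ki came from fitting a non-competitive inhibitor equation. Values are reported with confidence intervals at the 95% level.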

[2] = target: T2, C7 wt (Homo sapiens, UniProt P55210); assay: Fluorometric stopped-flow pre-steady state kinetics assay; assay type: biochemical; details: with increasing concentrations of inhibitor
T2 sequence (P55210 24-198 limits assumed): T1 sequence (P55210 24-198 limits assumed)
T2 sequence (P55210 207-303 limits assumed): T1 sequence (P55210 207-303 limits assumed)
Outline: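 Fluorescence stopped-flow on wild-type caspase-7. Progress curves were recorded with test compound at 6 to 500 uM or with DMSO alone, and a covalent allosteric inhibitor served as the assay-development control. Each curve was fitted individually to a pre-steady-state burst equation plus linear steady-state rate to give burst amplitude and k_burst. SE comes from a 95% confidence interval.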

[3] = target: T3, C7 (Homo sapiens, UniProt P55210); assay: Differential scanning fluorimetry; assay type: binding; details: DICA-saturated C7 plus Ac-DEVD-CMK
T3 sequence (P55210 24-198 limits assumed): T1 sequence (P55210 24-198 limits assumed)
T3 sequence (P55210 207-303 limits assumed): T1 sequence (P55210 207-303 limits assumed)

## O=C(COc1ccc(Cl)cc1Cl)NCCS [DICA, 2-(2,4-Dichlorophenoxy)-N-(2-mercaptoethyl)-acetamide, reference compound]
[1]
  turnover of Ac-DEVD-AFC substrate: no turnover
[2]
  burst amplitude: decrease
  burst phase rate constant (kburst): no change
[3]
  formation of physical enzyme-substrate-inhibitor (ESI) complex: able to physically bind substrate and DICA simultaneously
